This note sets out measurements from ChEMBL document CHEMBL1125687, “5-Lipoxygenase inhibitors: the synthesis and structure-activity relationships of a series of 1-phenyl-3-pyrazolidinones” (J Med Chem, 1991).

The target in data set [1] is T1, Polyunsaturated fatty acid 5-lipoxygenase (Rattus norvegicus, UniProt P12527).
T1 sequence (P12527 whole entry): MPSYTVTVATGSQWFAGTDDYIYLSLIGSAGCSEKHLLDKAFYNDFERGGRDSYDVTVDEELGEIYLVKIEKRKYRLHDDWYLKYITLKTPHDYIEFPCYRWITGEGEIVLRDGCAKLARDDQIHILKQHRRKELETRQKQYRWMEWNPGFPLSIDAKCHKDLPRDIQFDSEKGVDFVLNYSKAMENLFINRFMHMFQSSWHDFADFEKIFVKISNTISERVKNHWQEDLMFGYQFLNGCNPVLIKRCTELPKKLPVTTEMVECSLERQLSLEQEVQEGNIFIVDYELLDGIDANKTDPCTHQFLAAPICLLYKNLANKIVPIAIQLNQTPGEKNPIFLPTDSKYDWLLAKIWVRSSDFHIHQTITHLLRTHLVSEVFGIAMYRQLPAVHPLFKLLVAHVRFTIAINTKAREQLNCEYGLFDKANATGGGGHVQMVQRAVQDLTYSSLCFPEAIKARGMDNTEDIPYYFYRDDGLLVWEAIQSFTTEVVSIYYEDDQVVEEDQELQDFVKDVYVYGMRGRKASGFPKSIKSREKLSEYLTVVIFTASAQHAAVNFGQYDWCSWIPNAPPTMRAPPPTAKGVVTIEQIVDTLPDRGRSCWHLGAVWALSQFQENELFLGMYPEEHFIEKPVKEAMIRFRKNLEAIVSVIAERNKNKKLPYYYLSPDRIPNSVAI
The data set can be described thus: In vitro inhibition of rat 5-Lipoxygenase. In a few lines: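 Broken-cell assay: homogenized rat basophilic RBL-1 cells preincubated 5 min at 37 °C with compound or vehicle, then given [14C]arachidonic acid. A chloroform extract was run on TLC, and LTB4 and 5-HETE were quantified by radiochromatographic scanning.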

Data set [2] has as its target T2, Polyunsaturated fatty acid 5-lipoxygenase (Rattus norvegicus) (UniProt P12527).
T2 sequence (whole entry): T1 sequence (P12527 whole entry)
The data set can be described thus: Compound was evaluated for the inhibition of 5-Lipoxygenase (5-LO) ex vivo. In kind it is functional. In a few lines:
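Rats received 0.25% (w/v) carrageenan to induce pleural inflammation. After 3 h, compound or vehicle was given orally, and rats were killed 1 h later. Pleural exudate cells (>95% neutrophils) were stimulated with A23187 for 15 min and stopped with acetonitrile/methanol. After 30 min extraction at room temperature, samples were centrifuged and LTB₄ measured by reverse-phase HPLC. ED₅₀ with 95% confidence limits came from linear dose-response portions, ≥5 animals per dose.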

Data set [3] is described as follows: Partition coefficient (logP). In kind it is physicochemical. The following applies: octanol/water.
A further data set concerns Cavia porcellus. The data set can be described thus: Compound was evaluated for the inhibition of leukotriene-mediated bronchoconstriction in guinea pig (in vivo). Conditions: Lung. In kind it is functional. In a few lines: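 Guinea pigs were immunized with ovalbumin 1 mg plus alum 3 mg and used two weeks later, anesthetized and mechanically ventilated with tracheal pressure monitored. Pretreatment iv: naproxen 10 mg/kg, pyrilamine 3 mg/kg, propranolol 0.1 mg/kg. Compound or vehicle was given orally 1 h before iv ovalbumin challenge (0.3 mg/kg). Percent inhibition was taken from the maximum tracheal pressure rise within 20 min. ED50 with 95% confidence limits came from linear dose-response portions, n≥8 per dose.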

Data set [4] addresses T2, Polyunsaturated fatty acid 5-lipoxygenase (Rattus norvegicus). Conditions: at 1 µM.
The target is the same in data set [5]. The data set can be described thus: Compound was evaluated for the inhibition of 5-Lipoxygenase (5-LO) in vitro at 1 uM.

The term IC50 denotes the concentration that gives 50% inhibition. Read a high IC50 as a need for much substance. Broadly, the ED50 is the dose that gives a 50% effect, or the effect in half of the subjects. Broadly, the logP is the decadic logarithm of the partition coefficient of the neutral form, usually between octanol and water. A lower logP goes with lower lipophilicity. The inhibition is the change of the read-out against control, counted positive when it falls. High values mean strong suppression, low ones little suppression.

Molecule `COCC1CN(c2ccccc2)NC1=O` (stereo unspecified) yielded an IC50 in data set [1] of 590 nM. Moreover, the ED50 in data set [2] came out at 29 mg/kg; in the data set with Cavia porcellus, 25 mg/kg. The molecule further yielded a logP in data set [3] of 0.891.
For the molecule `COCCc1cn(-c2ccccc2)[nH]c1=O`, the IC50 in data set [1] was > 1000 nM. In data set [4], the inhibition was 35%.
`CCSC1CN(c2ccccc2)NC1=O` (stereo unspecified): inhibition in data set [1] was half-maximal at 60 nM (IC50). Also, the ED50 turned out to be 95 mg/kg in data set [2] and 92 mg/kg in the data set with Cavia porcellus. The same molecule showed a logP in data set [3] of 2.5.
`COCCC1C(=O)NN(c2ccccc2)C1(C)C` (stereo unspecified): the IC50 in data set [1] was > 1000 nM. In data set [4], the inhibition is < 20%.
In the case of `O=C1NN(c2ccccc2)CC1SCc1ccccc1` (stereo unspecified), half-maximal inhibition in data set [1] (IC50) was put at 180 nM. The molecule further gave a logP in data set [3] of 3.63.
Turning to `CC(=O)NN(C)c1ccccc1`, the inhibition in data set [5] was < 20%.
For the molecule `CN(C)CCC1CN(c2ccccc2)NC1=O` (stereo unspecified), the IC50 in data set [1] was > 1000 nM. Besides, the inhibition in data set [5] is < 20%.
As to `CC(C)(O)C1CN(c2ccccc2)NC1=O` (stereo unspecified), the IC50 in data set [1] was > 1000 nM. In data set [4], this molecule yielded an inhibition of 35%.
With `CSC1CN(c2ccccc2)NC1=O` (stereo unspecified), in data set [1], the midpoint of inhibition, the IC50, lay at 320 nM. This molecule displayed a logP in data set [3] of 1.97.
As to `COCC1(C)CN(c2ccccc2)NC1=O` (stereo unspecified), 670 nM corresponded to half-maximal inhibition in data set [1] (IC50). For the same molecule, the log partition coefficient (logP) in data set [3] was determined as 1.41.
In the case of `COCCC1CN(c2ccc(Cl)cc2)NC1=O` (stereo unspecified), the IC50 in data set [1] was 250 nM. In addition, in data set [3], the logP is 1.24.
On the same counts, the results for `O=C1NN(c2ccccc2)CC1Sc1ccccn1` (stereo unspecified) are 120 nM and 2.16.
The matching figures for `O=C1CCCN(c2ccccc2)N1`: 530 nM and 1.45.
In data set [3], `COCCC1CN(c2ccc(C)cc2)NC1=O` (stereo unspecified) had a logP of 1.03.
In data set [1], `COCCC1CN(c2ccccc2)NC1=O` (stereo in doubt; 1f (-)) yielded an IC50 of 10300 nM. This counts as double-digit micromolar.
Turning to `COCCC1CN(c2ccc(OC)cc2)NC1=O` (stereo unspecified), the IC50 in data set [1] was determined as 1460 nM. In addition, the logP in data set [3] stood at 0.45.
On to `O=C1NN(c2ccccc2)CC1CCO` (stereo unspecified), for which the IC50 in data set [1] was > 1000 nM. This molecule yielded an inhibition in data set [4] of 35%.
With `CCCOCC1CN(c2ccccc2)NC1=O` (stereo unspecified), the IC50 in data set [1] came to 260 nM. The logP in data set [3] is 1.95.
In turn, `COCCC1CCN(c2ccccc2)NC1=O` (stereo unspecified) registered an IC50 in data set [1] of 440 nM. The logP in data set [3] turned out to be 1.09.
In turn, `COCCC1CN(c2cccc(C(F)(F)F)c2)NC1=O` (stereo unspecified) returned an IC50 in data set [1] of 220 nM. For the same molecule, the logP in data set [3] was found to be 1.41.
Regarding `O=C1CCN(c2ccccc2)N1` [PHENIDONE], the results for the 50% effective dose (ED50) (in data set [2]; with Cavia porcellus) were 16 mg/kg and 69 mg/kg, respectively. This molecule also came in with a logP in data set [3] of 0.893.
Consider `O=C1NN(c2ccccc2)CC1C(O)(c1ccccc1)c1ccccc1` (stereo unspecified), for which, in data set [1], the IC50 is < 1000 nM.
With `COCCC1CN(c2ccc(Cl)c(Cl)c2)NC1=O` (stereo unspecified), the IC50 in data set [1] was determined as 190 nM. In data set [3], this molecule came in with a logP of 1.96.
As to `COCCC1CN(c2ccccc2)NC1=O` (stereo in doubt; 1f) [listing 1 of 2 here], the 50% effect level in data set [2] (ED50) was put at a dose of 43 mg/kg.
In data set [1], `O=C1NN(c2ccccc2)CC1Cc1cccs1` (stereo unspecified) gave an IC50 of 140 nM. For the same molecule, the logP in data set [3] was determined as 2.48.
Take `COCCC1CN(c2ccccc2)NC1=O` (stereo in doubt; 1f) [listing 2 of 2 here]: the IC50 in data set [1] is 480 nM. The logP in data set [3] turned out to be 0.53. For the same molecule, in the data set on Cavia porcellus, the ED50 was determined as 62 mg/kg.
In data set [1], `COCCC1CN(c2ccccc2)NC1=O` (single isomer, unassigned; (+)) showed an IC50 of 350 nM.
As to `CCOCC1CN(c2ccccc2)NC1=O` (stereo unspecified), the IC50 in data set [1] amounted to 280 nM. Besides, the logP in data set [3] came out at 1.42.
`CCOCCC1CN(c2ccccc2)NC1=O` (stereo unspecified): inhibition in data set [1] was half-maximal at 150 nM (IC50). This molecule also showed a logP in data set [3] of 1.06.
The matching figures for `COCCC1CN(c2ccc(O)cc2)NC1=O` (stereo unspecified): 5130 nM and -0.14.
As for `NC1=NN(c2cccc(C(F)(F)F)c2)CC1` [BW-755C], the values for the ED50 (in data set [2]; with Cavia porcellus) were > 300 mg/kg and 300 mg/kg, respectively.
Turning to `COCCOCC1CN(c2ccccc2)NC1=O` (stereo unspecified), the IC50 in data set [1] came to 520 nM. The molecule also yielded a logP in data set [3] of 0.955.
With `COCC1CN(c2ccccc2)N(C)C1=O` (stereo unspecified), in data set [1], the IC50 is > 1000 nM. For the same molecule, the inhibition in data set [4] was < 20%.
`COCCC1CN(c2ccc(OCc3ccccc3)cc2)NC1=O` (stereo unspecified) had an IC50 in data set [1] of 500 nM. Also, the logP in data set [3] stood at 2.22.
Consider `COCc1cn(-c2ccccc2)[nH]c1=O`, for which, in data set [1], the IC50 was > 1000 nM.
In data set [1], `COCCC1C(=O)NN(c2ccccc2)C1C` (stereo unspecified) had an IC50 of 500 nM. The log partition coefficient (logP) in data set [3] was 1.05.
